In the library only some 2.4% were active in any assay of this set; here they are far more common.
Fh CTSL1 inh = blocks F. hepatica cathepsin L1 in PFM18AAP counter-screen | recombinant F. hepatica cathepsin L1, Z-Leu-Arg-MCA fluorescence | actives 0.49% (n = 300,000) | inhibition, % at 5.96 µM;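 active = inhibition above the mean of all tested compounds plus 3 SD, set per screening campaign, cut at about 17% in these data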;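 note: 0% = plate median of test compound wells and 100% = 1 µM Z-Phe-Ala-diazomethylketone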
PP5 inh = PP5 (human) phosphatase inhibition; P53041; purified PP5c, OMFP substrate fluorescence; inhibition, % at 6.7 µM; actives 0.18% (n = 320,000);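 active = inhibition above the campaign's mean inhibition across all tested compounds plus 3 SD, cut at about 9.5% in these data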;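 note: 0% = DMSO only and 100% = 100 µM cantharidin control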
JMJD2C inh = blocks human GASC-1 demethylase activity | GST-JMJD2C(1-420) H3K9me3 demethylation, DELFIA europium | inhibition, % at 2.35 µM | actives 0.069% (n = 330,000);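 active = more than half of a compound's replicate wells show inhibition beyond 50%, single wells judged on their own value; inconclusive = some, but no more than half, of replicates pass 50% inhibition; inactive = no replicate passes 50% inhibition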;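 note: signal counts dimethyl H3K9 product captured on neutravidin plate; 0% = median of DMSO wells and 100% = 0.3 times that DMSO median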
Target sequence (Q9H3R0 1-420 limits assumed): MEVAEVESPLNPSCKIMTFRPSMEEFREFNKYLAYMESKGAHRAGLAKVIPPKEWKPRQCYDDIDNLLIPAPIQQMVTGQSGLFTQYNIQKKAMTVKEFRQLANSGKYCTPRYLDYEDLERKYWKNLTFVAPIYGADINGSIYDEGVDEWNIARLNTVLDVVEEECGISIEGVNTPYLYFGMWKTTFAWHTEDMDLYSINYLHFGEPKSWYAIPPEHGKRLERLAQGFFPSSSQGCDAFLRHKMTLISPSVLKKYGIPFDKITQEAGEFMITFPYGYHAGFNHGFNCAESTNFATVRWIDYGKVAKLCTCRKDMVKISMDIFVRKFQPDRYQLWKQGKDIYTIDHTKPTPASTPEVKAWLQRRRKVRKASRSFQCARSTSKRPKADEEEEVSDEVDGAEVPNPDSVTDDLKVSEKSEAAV
H9c2 protect = myocardial damage modulation in H9c2 cells; H9c2 cardiomyocytes, H2O2 injury protection, ATPLite, 2 h; protection from H2O2 cell death, % at 20 µM; actives 0.63% (n = 360,000);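 active = compounds giving at least 50% protection of heart cells from peroxide-induced death in the single-dose screen, raw or plate-pattern-corrected value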;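 note: 0% = DMSO wells with peroxide and 100% = DMSO wells without peroxide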
T cruzi inh = T. cruzi replication inhibition | T. cruzi beta-gal in NIH3T3, luminescence, 90 h | inhibition, % (test concentration not listed) | actives 1.4% (n = 300,000) | AID 1885;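 active = mean inhibition across valid replicates above about 55%, limit read from the data; inconclusive = mean below that limit but half or more replicates reach it; inactive = mean below it, under half of replicates reach it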;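 note: signal also drops with host cell toxicity which is not excluded here; 0% = plate median of DMSO wells and 100% = zero luminescence signal; higher percent means less beta-gal luminescence so fewer parasites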
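Assay system: NIH/3T3 fibroblasts plus reporter T. cruzi. Amount: NIH/3T3 cells, 5,000 per well. Buffer or medium: DMEM, 2% fetal bovine serum. Doses: compound pinned at 50 nL/well, DMSO. Schedule: ≥90 h infection period, 3 h prior cell attachment. Signal: luminescent β-galactosidase signal after 60 min lysis. Read-out: parasite load inhibition, %.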
p-CIP stab down = p/CIP protein destabilization | Q05BA5 | F442A p/CIP-EGFP cells, EGFP fluorescence, 16 h | decrease of EGFP signal, % at 10 µM | actives 0.01% (n = 290,000);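 active = EGFP signal decrease of at least 30% at 10 µM or well 3 SD below plate mean, unless failing retest; inactive = the rest, including hits failing retest or dose response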
* hit, by the source's call; ? = inconclusive; / = no result given.

SMILES	Fh CTSL1 inh	PP5 inh	JMJD2C inh	H9c2 protect	T cruzi inh	p-CIP stab down
CCCCc1ccc(-c2nc(NC(=O)C3C4CCC(O4)C3C(=O)O)sc2C)cc1 (configuration not stated)	1	75*	14	/	-5	-26
COc1ccc(N(C(=O)c2ccncc2)S(=O)(=O)c2cccs2)cc1	-10	1	-3	30	-2	-7
O=[N+]([O-])c1ccc(N2CCN(S(=O)(=O)c3ccc(Cl)cc3)CC2)cc1NCc1cccnc1	4	-1	39	3	60*	1
Cc1ccc(C(=O)c2ccccc2C(=O)OCC(=O)NCCc2ccc(Cl)cc2Cl)cc1	0	0	1	-4	-1	4
O=C(NCC1CC1)c1csc([C@@H]2O[C@H](CO)[C@H](O)[C@H](O)[C@H]2O)n1	/	/	/	2	/	/
COc1cc2nc(N(CCCN(C)C)C(=O)c3ccc(S(=O)(=O)N4CCc5ccccc54)cc3)sc2cc1OC	0	-2	2	1	55*	/
OCC(CO)(CO)N=Cc1c(O)ccc2ccccc12	0	0	9	3	-7	-13
NC(=O)c1ccc(-c2nnn(CC(=O)N(C3CCCC3)C3CCS(=O)(=O)C3)n2)cc1 (configuration not stated)	/	3	4	10	/	/
COc1cc2ccnc(C=O)c2cc1OC	/	/	/	56*	/	/
CCOc1ccc(CN2CCN(Cc3[nH]c4ccc(OC)cc4c3C)CC2CCO)cc1 (configuration not stated)	4	1	-27	-5	72*	-9
CCN(CC)CCN(C(=O)C1=COCCO1)c1nc2cc3c(cc2s1)OCO3	1	-1	7	-3	43	8
CN(C(=O)c1cccc(NC(=O)Cc2cccc(NC(=O)C3CCCN(C(=O)CCc4ccccc4)C3)c2)c1)C1CCC1 (configuration not stated)	/	/	/	-21	/	/
Nc1ccn([C@@H]2O[C@H](CNCc3cnc(N4CCOCC4)nc3)[C@@H](O)[C@H]2O)c(=O)n1	/	/	/	-14	/	/
Cc1ccc(S(=O)(=O)CCC(=O)N(CCCN2CCOCC2)c2nc3ccccc3s2)cc1	8	1	-12	-12	12	/
CC(C)C(=O)Nc1ccc(S(=O)(=O)N2CCC(c3nc4ccccc4[nH]3)CC2)cc1	-2	0	7	12	-14	/
O=C(Nc1cccc(-c2cnc3ccccc3n2)c1)c1ccccc1	2	4	-7	2	-4	10
O=C(O)c1ccccc1C(=O)c1ccc2c(c1)CCC2	-3	3	9	0	-5	7
CCOC(=O)c1cc(-c2ccccc2)sc1NC(=O)CN1C(=O)NC(CC)(c2ccccc2)C1=O (configuration not stated)	-2	2	5	-7	66*	-3
O=C(Nc1nnc(-c2ccc3c(c2)CCCC3)o1)c1ccccc1Cl	0	3	3	47	2	-2
COc1cccc2c1O/C(=N\O)C(C(=O)Nc1ccc(C)cc1)C2 (configuration not stated)	-1	0	5	2	-12	6
Cc1ccc(Cn2nc(C)c(NC(=O)CSc3nc4c(c(C(F)(F)F)n3)CCc3ccccc3-4)c2C)cc1	-2	0	-5	-4	21	-3
CC(C)(C)n1nc(-c2ccc(F)cc2)c2c(N)ncnc21	-4	4	6	7	57*	-10
CCCCOc1ccc(CN2CCCCC2)cc1	-3	2	8	-3	59*	-22
CC1(C)CC(N2CCCCC2)=CC(=[N+]2CCCCC2)C1	4	-1	9	-24	77*	-10
COc1ccccc1Sc1nc(-c2ccccn2)ncc1OC	7	4	8	-6	13	13
SMILES	Fh CTSL1 inh	PP5 inh	JMJD2C inh	H9c2 protect	T cruzi inh	p-CIP stab down
C=CCn1c(SCc2ccccc2Cl)nnc1-c1sc2nc(C)cc(C)c2c1N	-2	5	-23	-1	63*	-1
Cc1ccc(N(Cc2ccco2)C(=O)c2ccc(N3CCCCC3)c([N+](=O)[O-])c2)cc1	-3	2	72	-4	56*	-4
COC(=O)c1ccccc1NC1=C/C(=N\S(=O)(=O)c2ccc(C(=O)O)cc2)c2ccccc2C1=O	47*	9	18	-17	33	-3
Cc1cc(C(=O)NC2CC(C)(C)Cc3c2cnn3-c2ccccc2)n(C)n1 (configuration not stated)	-2	2	4	-3	-2	-15
O=C1/C(=C/c2cccnc2)CC/C1=C\c1cccnc1	-5	-1	7	-3	2	-10
Oc1c(Br)cc(Cl)cc1C=Nc1ccccc1Br	4	-2	-6	72*	-24	-10
O=C(Cc1cccs1)N/N=C\c1ccc([N+](=O)[O-])s1	5	1	10	-12	84*	-2
COC(=O)c1cccc(NS(=O)(=O)c2cccs2)c1C	-3	0	-6	2	-9	-13
COc1ccccc1-c1cc2nc(-c3ccccc3)cc(N3CCN(C(=O)c4ccco4)CC3)n2n1	/	/	/	55*	/	/
C=CS(=O)(=O)c1sc(Cl)c(N2CCOCC2)c1[N+](=O)[O-]	/	/	-20	-32	55*	-6
CC(C)N1C(=O)/C(=C\c2nc3ccccc3c(=O)[nH]2)c2ccccc21	2	7	-10	85*	/	4
O=[N+]([O-])c1ccc(N2CCN(S(=O)(=O)c3ccccc3)CC2)cc1NCc1cccnc1	-1	4	-1	14	20	5
CCOC(=O)c1c(-c2ccccc2)csc1NC(=O)C1CCCO1 (configuration not stated)	-2	4	8	-2	?	-8
Oc1ccc(N2CCN(Cc3ccc(OCCCN4CCCCC4)cc3)CC2)cc1	-3	4	-1	2	69*	-7
C(=C\c1ccco1)/C1=NN(c2ccccc2)C(c2ccco2)C1 (configuration not stated)	5	0	10	-8	-9	-13
CCN(CC(=O)NCc1cccs1)C(=O)/C=C/c1cc(OC)c(OC)c(OC)c1	/	/	/	1	/	/
COc1ccc(C(C)=O)cc1COC(=O)c1cc(=O)c2ccccc2o1	15	3	14	8	-6	2
Cc1cc(C)c(C#N)c(SCc2nnc(-c3ccccc3[N+](=O)[O-])o2)n1	3	0	12	-14	69*	-7
CC(Oc1cc2oc(=O)c3c(c2cc1Cl)CCC3)C(=O)NCc1ccccn1 (configuration not stated)	-1	-1	0	-1	0	-4
CC(=O)Nc1ccc(CN(C)c2c(C)nc3ccc(C(=O)N4CCN(c5ccccc5)CC4)cn23)cc1	/	/	/	8	/	/
CN(Cc1ccccc1)C(=O)c1ncn2c1C(=O)N(C)CC2	/	/	/	3	/	/

From PubChem
